Experimental data published in BindingDB's records for doi:10.1021/jm00027a001 (Telios Pharmaceuticals, 1994).
*1 amine or outer side, *2 acyl side, *3 side chain or, on linkers, in order; H or OH if unused. Where a SMILES comes first, the peptide text is derived from it. Bridges are numbered along the chain shown (N, C = ends). X2 = N[C@H](C(=O)[*:1])C1(S[*:2])CCCCC1

Key:
[1] = biological target: Integrin alpha-IIb/beta-3 (Homo sapiens, UniProt P05106+P08514); assay: Binding affinity against integrin alpha 2b-beta 3 in enzyme linked immunosorbent assay (ELISA)
Integrin alpha-IIb/beta-3, sequence (P05106 27-788 limits assumed): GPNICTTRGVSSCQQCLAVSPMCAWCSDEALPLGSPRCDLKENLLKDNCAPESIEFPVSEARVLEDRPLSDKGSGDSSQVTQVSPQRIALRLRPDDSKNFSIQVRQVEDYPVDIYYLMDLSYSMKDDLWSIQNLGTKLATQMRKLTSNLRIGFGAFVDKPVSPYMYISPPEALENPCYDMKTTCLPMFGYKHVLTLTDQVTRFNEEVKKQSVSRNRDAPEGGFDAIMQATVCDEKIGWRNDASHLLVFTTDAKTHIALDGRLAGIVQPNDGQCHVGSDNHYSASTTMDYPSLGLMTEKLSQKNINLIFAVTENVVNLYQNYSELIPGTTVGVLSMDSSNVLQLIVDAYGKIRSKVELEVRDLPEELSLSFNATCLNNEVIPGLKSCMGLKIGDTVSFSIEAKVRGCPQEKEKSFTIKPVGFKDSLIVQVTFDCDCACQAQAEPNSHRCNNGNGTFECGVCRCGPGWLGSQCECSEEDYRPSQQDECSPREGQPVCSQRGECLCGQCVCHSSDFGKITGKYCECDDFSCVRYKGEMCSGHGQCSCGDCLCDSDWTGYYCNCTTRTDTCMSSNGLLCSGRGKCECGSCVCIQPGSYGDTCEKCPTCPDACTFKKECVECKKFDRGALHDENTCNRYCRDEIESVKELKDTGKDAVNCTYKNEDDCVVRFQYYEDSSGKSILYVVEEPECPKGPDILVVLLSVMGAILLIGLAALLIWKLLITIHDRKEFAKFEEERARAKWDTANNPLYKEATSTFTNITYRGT
Integrin alpha-IIb/beta-3, sequence (P08514 32-887 limits assumed): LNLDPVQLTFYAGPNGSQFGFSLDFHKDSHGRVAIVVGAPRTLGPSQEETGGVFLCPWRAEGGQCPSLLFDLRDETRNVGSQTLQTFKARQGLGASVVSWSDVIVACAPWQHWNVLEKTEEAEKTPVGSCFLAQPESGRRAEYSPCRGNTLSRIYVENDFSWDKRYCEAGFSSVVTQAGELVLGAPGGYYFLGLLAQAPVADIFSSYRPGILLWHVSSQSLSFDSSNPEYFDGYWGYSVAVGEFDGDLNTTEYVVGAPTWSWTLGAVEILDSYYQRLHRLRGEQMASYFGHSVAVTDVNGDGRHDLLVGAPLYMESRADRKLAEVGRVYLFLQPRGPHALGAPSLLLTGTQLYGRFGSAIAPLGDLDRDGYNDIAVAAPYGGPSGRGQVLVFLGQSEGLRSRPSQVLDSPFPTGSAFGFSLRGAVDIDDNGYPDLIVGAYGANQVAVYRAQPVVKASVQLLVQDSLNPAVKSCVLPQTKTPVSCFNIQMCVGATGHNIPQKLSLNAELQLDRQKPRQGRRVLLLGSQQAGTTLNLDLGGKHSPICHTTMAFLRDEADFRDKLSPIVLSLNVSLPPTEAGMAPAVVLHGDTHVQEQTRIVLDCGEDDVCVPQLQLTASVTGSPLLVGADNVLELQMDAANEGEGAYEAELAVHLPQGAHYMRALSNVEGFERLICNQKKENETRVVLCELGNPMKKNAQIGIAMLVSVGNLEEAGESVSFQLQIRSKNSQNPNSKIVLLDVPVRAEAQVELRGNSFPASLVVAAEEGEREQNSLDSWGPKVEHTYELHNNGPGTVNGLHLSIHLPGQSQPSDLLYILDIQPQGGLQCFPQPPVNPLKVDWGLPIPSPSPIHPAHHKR
Integrin alpha-IIb/beta-3, sequence (P08514 891-1039 limits assumed): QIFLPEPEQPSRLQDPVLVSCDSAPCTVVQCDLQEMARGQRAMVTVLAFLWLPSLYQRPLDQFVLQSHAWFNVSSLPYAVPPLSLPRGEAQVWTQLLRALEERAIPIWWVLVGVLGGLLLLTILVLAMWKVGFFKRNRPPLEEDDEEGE
In short: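 Purified human platelet αIIbβ3 (from outdated platelets, octyl glucoside extract) in TBS with 20 mM octyl glucoside, 2 mM MgCl2 and 2 mM CaCl2 binds to plate-coated human fibrinogen (10 µg/mL in TBS) with 10-fold serial peptide dilutions for 3 h at room temperature. Bound receptor is detected with rabbit anti-αIIbβ3, then HRP anti-rabbit IgG, with o-phenylenediamine/H2O2 at pH 5.0. IC50 is reported.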

Integrin alpha-5/beta-1 = Integrin alpha-5/beta-1 (Homo sapiens, UniProt P05556+P08648); assay: Binding affinity against integrin alpha5-beta1 in enzyme linked immunosorbent assay (ELISA)
Integrin alpha-5/beta-1, sequence (P05556 21-798 limits assumed): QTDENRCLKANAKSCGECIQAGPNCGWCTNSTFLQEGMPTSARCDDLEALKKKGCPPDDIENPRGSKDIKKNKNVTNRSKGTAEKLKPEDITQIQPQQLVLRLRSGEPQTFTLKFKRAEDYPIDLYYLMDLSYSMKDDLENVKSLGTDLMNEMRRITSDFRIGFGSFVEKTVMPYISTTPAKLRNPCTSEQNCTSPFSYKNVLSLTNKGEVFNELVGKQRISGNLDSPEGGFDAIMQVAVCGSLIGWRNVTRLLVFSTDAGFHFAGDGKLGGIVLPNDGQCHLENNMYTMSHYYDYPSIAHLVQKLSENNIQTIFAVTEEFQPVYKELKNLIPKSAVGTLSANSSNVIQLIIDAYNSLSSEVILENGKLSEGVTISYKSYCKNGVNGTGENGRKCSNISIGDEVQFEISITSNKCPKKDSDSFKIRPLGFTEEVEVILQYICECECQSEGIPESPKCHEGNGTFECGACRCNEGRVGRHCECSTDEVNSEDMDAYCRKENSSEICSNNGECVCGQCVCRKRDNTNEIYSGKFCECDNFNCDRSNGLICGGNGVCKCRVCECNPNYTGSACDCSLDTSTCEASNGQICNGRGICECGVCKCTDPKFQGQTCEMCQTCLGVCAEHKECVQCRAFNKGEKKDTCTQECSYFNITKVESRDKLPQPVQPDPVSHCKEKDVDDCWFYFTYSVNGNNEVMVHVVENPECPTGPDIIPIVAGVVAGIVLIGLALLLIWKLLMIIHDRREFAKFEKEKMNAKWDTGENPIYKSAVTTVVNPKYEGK
Integrin alpha-5/beta-1, sequence (P08648 42-894 limits assumed): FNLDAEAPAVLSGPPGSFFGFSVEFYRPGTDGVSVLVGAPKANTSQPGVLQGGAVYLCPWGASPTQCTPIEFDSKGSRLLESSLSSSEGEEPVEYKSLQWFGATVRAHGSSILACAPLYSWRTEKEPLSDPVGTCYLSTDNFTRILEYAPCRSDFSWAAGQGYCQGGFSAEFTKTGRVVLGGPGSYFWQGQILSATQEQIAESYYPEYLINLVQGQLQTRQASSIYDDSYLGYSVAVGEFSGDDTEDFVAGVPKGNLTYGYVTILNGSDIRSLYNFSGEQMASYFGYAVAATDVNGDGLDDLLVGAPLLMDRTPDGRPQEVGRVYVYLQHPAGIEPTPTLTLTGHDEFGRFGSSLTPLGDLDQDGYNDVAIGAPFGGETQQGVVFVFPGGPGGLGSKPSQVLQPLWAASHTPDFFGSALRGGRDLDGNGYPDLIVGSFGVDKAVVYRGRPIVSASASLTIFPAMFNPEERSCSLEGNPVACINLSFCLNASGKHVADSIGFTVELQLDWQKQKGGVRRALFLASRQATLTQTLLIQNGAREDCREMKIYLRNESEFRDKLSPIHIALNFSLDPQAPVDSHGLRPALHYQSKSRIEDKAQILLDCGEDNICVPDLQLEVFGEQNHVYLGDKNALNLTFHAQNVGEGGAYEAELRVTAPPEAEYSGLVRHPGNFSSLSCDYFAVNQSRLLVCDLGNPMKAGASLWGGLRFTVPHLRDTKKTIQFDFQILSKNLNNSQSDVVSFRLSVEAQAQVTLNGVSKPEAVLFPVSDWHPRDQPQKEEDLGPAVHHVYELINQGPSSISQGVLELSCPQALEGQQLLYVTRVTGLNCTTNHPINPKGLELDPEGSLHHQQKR
Integrin alpha-5/beta-1, sequence (P08648 895-1049 limits assumed): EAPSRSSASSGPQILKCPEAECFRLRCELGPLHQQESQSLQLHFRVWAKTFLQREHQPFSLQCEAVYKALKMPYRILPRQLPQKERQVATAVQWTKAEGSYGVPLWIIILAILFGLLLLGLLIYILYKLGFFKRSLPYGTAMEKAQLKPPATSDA

Integrin alpha-V/beta-5 = Integrin alpha-V/beta-5 (Homo sapiens, UniProt P06756+P18084); assay: Binding affinity against integrin alpha V-beta5 in enzyme linked immunosorbent assay (ELISA)
In short: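 It is added to wells coated with human vitronectin in 0.1 M carbonate, pH 9.6, with 10-fold serial peptide dilutions for 3 h at room temperature. Detection uses rabbit anti-VnR, HRP anti-rabbit IgG and o-phenylenediamine/H2O2.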

SMILES | IC50 [1] [µM] | IC50 (Integrin alpha-5/beta-1) [µM] | IC50 (Integrin alpha-V/beta-5) [µM]
COc1ccc(C[C@@H]2NC(=O)[C@H](CC(=O)O)NC(=O)CNC(=O)[C@H](CCCN=C(N)N)NC(=O)[C@H](Cc3c[nH]cn3)NC(=O)[C@H](CCCN=C(N)N)NC(=O)[C@@H](N)CCC/N=C(/N)NC(=O)[C@@H](N)C3(CCCCC3)SSC[C@@H](C(=O)N[C@@H](CCCN=C(N)N)C(=O)O)NC(=O)[C@H](CCCN=C(N)N)NC2=O)cc1 [R(Pmc)-G-H-R-G-D-(Y-OMe)-R-C-R] (H-RRHRGDY(Me)RCR-OH; linker 1-9 via X2) | 6.2 | 6.2 | 
COc1ccc(C[C@@H]2NC(=O)[C@H](CC(=O)O)NC(=O)CNC(=O)[C@H](CCCN=C(N)N)NC(=O)[C@H](Cc3c[nH]cn3)NC(=O)[C@H](CC(N)=O)NC(=O)[C@@H](N)CCC/N=C(/N)NC(=O)[C@@H](N)C3(CCCCC3)SSC[C@@H](C(=O)N[C@@H](CCCN=C(N)N)C(=O)O)NC(=O)[C@H](CCCN=C(N)N)NC2=O)cc1 [R(Pmc)-N-H-R-G-D-(Y-OMe)-R-C-R] (H-RNHRGDY(Me)RCR-OH; linker 1-9 via X2) | 4.7 |  | 4.7
